Assay results as given in ChEMBL document CHEMBL4138251, “Iodine-Promoted Aromatization of p-Menthane-Type Phytocannabinoids” (J Nat Prod, 2018).

Columns and labels:
[1] = target: Cannabinoid receptor 1 (Homo sapiens, UniProt P21554); assay: Displacement of 3H-CP-55940 from recombinant full length human CB1 receptor expressed in HEK293 cell membranes after 90 mins by topcount scintillation counting analysis
[2] = target: Cannabinoid receptor 2 (Homo sapiens, UniProt P34972); assay: Displacement of 3H-CP-55940 from recombinant full length human CB2 receptor expressed in HEK293 cell membranes after 90 mins by topcount scintillation counting analysis
Cannabinoid receptor 2, sequence (P34972 whole entry): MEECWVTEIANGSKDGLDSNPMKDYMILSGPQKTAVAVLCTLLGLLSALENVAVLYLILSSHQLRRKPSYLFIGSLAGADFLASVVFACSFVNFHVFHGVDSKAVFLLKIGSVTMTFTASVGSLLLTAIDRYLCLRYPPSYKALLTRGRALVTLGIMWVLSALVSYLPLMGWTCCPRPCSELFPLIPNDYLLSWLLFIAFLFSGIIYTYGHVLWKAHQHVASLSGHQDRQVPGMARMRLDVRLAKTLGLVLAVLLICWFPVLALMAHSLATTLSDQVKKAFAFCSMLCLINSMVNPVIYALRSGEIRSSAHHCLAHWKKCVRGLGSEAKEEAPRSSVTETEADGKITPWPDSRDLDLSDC

[3] = target: Transient receptor potential cation channel subfamily A member 1 (Rattus norvegicus, UniProt Q6RI86); assay: Agonist activity at recombinant rat TRPA1 expressed in HEK293 cells assessed as increase in intracellular calcium level by Fluo4-AM probe based fluorescence assay; type: cell-based
Transient receptor potential cation channel subfamily A member 1, sequence (Q6RI86 whole entry): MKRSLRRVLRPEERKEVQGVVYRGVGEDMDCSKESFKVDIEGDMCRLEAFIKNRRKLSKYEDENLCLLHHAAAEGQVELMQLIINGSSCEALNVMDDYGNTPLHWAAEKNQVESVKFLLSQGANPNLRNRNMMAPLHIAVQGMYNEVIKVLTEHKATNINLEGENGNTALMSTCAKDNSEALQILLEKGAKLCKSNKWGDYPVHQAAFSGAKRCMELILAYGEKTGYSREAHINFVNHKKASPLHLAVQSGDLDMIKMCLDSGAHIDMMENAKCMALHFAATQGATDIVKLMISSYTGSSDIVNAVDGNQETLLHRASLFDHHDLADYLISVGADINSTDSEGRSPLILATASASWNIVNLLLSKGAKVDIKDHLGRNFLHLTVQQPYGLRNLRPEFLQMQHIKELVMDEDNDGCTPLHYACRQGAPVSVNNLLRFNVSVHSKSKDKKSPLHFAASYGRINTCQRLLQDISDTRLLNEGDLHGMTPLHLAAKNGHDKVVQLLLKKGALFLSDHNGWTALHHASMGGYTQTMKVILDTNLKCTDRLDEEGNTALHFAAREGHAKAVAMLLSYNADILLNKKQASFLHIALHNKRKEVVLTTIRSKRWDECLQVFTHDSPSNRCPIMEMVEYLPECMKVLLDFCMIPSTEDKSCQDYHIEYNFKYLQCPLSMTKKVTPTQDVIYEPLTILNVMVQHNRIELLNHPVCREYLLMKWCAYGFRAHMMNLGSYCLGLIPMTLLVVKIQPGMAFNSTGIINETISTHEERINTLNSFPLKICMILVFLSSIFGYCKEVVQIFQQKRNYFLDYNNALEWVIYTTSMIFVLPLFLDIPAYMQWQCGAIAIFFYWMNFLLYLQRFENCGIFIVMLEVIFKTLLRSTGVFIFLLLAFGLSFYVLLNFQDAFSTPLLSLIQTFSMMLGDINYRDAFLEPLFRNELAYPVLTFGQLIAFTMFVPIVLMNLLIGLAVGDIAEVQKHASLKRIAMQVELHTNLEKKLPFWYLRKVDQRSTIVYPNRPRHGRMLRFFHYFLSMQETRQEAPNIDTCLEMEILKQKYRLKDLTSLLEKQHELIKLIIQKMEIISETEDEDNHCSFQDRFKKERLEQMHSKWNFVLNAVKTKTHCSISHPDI
In short: (§1)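 HEK-293 cells stably expressing the channel, selected with G-418 (600 μg mL−1) and grown in MEM with 10% FBS and 2 mM glutamine at 37 °C, 5% CO2. Cells were loaded 1 h at room temperature in the dark with Fluo-4 AM (4 μM). Cells were washed and suspended in Tyrode's buffer pH 7.4, and fluorescence was read at 25 °C (ex 488/em 516 nm).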

[4] = target: Transient receptor potential cation channel subfamily M member 8 (Rattus norvegicus, UniProt Q8R455); assay: Antagonist activity at recombinant rat TRPM8 expressed in HEK293 cells assessed as inhibition of icilin-induced intracellular calcium level incubated for 5 mins followed by agonist stimulation by Fluo4-AM probe based fluorescence assay; type: cell-based
Transient receptor potential cation channel subfamily M member 8, sequence (Q8R455 whole entry): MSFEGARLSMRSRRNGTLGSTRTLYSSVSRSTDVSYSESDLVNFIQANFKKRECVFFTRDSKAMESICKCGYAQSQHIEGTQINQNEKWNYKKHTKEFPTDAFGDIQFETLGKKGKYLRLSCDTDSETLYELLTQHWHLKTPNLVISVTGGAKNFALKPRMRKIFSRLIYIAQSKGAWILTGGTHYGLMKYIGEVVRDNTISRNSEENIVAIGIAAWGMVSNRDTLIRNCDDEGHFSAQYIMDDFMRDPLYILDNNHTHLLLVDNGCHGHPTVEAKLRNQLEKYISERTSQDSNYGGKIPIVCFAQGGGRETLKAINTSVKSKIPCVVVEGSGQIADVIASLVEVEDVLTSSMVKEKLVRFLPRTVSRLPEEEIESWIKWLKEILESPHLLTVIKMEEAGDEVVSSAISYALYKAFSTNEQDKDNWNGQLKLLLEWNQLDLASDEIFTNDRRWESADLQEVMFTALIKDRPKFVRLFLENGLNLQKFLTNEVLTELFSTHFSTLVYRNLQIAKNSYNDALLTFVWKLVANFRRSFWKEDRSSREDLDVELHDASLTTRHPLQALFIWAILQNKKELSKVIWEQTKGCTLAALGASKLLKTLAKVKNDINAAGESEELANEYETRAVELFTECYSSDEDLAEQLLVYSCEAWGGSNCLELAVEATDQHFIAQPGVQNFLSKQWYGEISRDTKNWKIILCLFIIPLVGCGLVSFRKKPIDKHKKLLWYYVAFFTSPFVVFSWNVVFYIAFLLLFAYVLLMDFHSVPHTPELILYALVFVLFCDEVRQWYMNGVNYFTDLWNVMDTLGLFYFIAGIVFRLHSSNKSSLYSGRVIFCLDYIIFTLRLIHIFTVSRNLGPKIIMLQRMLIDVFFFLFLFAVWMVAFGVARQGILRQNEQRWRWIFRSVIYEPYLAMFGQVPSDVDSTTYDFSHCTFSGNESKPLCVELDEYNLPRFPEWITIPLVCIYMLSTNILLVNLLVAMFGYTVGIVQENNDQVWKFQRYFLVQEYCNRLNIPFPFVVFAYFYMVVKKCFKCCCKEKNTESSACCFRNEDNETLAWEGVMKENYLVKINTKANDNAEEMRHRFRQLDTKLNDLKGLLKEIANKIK
In short: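 Rat TRPM8 HEK-293 cells were loaded with Fluo-4 AM and suspended in Tyrode's buffer pH 7.4. Compound was added 5 min before icilin (0.25 μM), and [Ca2+]i was read at 22 °C on a Peltier system. IC50 for half-maximal inhibition of the agonist response was taken from sigmoidal fits.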

[5] = target: T1, Transient receptor potential cation channel subfamily V member 2 (Rattus norvegicus, UniProt Q9WUD2); assay: Agonist activity at recombinant rat TRPV2 expressed in HEK293 cells assessed as increase in intracellular calcium level by Fluo4-AM probe based fluorescence assay; type: cell-based; in short: as §1
T1 sequence (Q9WUD2 whole entry): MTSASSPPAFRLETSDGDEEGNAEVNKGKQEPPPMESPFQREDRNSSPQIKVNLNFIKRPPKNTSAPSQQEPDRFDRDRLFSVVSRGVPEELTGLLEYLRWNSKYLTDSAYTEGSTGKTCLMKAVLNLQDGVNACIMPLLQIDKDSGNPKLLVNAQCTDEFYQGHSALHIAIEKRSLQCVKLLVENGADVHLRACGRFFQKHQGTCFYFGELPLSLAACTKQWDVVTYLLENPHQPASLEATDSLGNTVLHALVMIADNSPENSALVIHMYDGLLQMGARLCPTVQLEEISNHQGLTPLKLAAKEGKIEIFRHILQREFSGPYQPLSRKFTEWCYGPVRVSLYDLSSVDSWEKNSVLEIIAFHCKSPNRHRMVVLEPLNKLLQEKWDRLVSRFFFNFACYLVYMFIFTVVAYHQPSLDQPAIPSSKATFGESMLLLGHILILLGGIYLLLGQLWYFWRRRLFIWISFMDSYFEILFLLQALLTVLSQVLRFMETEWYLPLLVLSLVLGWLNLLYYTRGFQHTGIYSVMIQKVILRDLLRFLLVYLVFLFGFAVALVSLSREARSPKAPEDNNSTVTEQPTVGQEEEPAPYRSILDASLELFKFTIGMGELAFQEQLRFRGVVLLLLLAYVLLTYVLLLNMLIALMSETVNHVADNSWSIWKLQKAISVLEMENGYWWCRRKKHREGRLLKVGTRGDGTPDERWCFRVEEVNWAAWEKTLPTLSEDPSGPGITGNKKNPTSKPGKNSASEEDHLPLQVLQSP

[6] = target: Transient receptor potential cation channel subfamily V member 4 (Rattus norvegicus, UniProt Q9ERZ8); assay: Agonist activity at recombinant rat TRPV4 expressed in HEK293 cells assessed as increase in intracellular calcium level by Fluo4-AM probe based fluorescence assay; type: cell-based; in short: as §1
Transient receptor potential cation channel subfamily V member 4, sequence (Q9ERZ8 whole entry): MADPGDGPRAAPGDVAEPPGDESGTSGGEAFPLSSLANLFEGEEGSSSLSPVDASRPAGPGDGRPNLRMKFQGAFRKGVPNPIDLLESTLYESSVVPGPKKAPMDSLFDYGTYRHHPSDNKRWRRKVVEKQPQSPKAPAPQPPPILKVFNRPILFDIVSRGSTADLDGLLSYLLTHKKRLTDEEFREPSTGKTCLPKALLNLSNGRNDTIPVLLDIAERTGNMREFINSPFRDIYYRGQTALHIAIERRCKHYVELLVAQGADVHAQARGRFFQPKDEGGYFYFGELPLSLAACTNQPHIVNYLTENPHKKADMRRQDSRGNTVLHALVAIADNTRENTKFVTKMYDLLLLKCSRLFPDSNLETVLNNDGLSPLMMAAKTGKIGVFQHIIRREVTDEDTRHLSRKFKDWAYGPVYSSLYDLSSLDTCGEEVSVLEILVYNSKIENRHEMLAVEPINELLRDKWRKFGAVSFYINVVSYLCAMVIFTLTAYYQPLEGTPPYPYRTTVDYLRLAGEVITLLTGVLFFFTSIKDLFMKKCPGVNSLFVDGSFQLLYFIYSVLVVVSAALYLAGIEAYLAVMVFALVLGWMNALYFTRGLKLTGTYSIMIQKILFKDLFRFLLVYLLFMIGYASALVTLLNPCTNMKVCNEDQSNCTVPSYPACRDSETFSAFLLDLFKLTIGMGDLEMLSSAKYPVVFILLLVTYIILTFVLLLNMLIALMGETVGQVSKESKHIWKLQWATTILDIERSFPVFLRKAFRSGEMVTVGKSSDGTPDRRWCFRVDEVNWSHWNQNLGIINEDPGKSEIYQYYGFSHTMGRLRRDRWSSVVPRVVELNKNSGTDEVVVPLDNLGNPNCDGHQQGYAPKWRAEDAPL

[7] = target: T2, Transient receptor potential cation channel, subfamily V, member 3 (Rattus norvegicus, UniProt E9PU00); assay: Agonist activity at recombinant rat TRPV3 expressed in HEK293 cells assessed as increase in intracellular calcium level by Fluo4-AM probe based fluorescence assay; type: cell-based; in short: as §1
T2 sequence (E9PU00 whole entry): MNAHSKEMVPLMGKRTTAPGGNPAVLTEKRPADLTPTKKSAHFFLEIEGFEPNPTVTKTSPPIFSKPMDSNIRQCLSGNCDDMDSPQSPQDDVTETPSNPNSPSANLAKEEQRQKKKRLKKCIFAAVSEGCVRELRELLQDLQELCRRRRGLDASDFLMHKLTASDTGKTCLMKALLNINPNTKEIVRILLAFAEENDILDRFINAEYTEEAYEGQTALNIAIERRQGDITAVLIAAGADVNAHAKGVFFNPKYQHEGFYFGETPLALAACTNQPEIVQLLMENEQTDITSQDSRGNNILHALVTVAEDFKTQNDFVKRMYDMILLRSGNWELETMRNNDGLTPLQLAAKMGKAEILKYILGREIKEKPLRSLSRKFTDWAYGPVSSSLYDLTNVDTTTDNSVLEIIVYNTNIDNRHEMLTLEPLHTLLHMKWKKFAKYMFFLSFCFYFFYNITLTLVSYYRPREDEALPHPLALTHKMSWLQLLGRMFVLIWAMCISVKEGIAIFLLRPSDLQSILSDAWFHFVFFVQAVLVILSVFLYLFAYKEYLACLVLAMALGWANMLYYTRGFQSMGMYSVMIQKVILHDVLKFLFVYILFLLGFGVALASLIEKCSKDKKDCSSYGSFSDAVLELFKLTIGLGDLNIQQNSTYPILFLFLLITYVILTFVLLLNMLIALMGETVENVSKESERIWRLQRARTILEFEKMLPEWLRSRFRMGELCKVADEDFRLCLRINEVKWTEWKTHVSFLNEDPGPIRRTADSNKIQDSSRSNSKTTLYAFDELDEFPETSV

[8] = target: Transient receptor potential cation channel subfamily V member 1 (Homo sapiens, UniProt Q8NER1); assay: Agonist activity at human TRPV1 expressed in HEK293 cells assessed as increase in intracellular calcium level by Fluo4-AM probe based fluorescence assay; type: cell-based; in short: as §1
Transient receptor potential cation channel subfamily V member 1, sequence (Q8NER1 whole entry): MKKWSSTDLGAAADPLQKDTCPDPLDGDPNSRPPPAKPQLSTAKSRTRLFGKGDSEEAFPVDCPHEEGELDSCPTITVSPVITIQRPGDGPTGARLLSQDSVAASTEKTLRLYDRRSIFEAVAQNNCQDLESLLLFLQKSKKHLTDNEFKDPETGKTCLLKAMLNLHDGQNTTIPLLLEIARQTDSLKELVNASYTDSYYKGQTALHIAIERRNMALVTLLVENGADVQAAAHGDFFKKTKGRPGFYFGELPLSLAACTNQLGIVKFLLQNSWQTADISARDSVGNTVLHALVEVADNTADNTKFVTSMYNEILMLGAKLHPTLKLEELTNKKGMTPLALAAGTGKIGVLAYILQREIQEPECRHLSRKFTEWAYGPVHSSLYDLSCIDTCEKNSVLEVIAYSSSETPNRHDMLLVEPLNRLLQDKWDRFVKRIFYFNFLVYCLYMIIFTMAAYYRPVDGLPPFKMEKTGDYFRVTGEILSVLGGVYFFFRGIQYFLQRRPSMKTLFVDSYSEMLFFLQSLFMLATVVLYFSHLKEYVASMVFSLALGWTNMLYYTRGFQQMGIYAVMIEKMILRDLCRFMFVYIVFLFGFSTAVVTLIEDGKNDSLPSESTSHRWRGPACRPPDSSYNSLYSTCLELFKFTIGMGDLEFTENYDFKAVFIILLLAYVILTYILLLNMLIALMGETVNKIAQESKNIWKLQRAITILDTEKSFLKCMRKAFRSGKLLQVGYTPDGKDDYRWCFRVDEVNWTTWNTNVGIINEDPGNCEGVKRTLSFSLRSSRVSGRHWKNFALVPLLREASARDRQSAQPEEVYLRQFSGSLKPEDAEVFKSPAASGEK

Cannabinoid receptor 1, sequence (P21554 whole entry): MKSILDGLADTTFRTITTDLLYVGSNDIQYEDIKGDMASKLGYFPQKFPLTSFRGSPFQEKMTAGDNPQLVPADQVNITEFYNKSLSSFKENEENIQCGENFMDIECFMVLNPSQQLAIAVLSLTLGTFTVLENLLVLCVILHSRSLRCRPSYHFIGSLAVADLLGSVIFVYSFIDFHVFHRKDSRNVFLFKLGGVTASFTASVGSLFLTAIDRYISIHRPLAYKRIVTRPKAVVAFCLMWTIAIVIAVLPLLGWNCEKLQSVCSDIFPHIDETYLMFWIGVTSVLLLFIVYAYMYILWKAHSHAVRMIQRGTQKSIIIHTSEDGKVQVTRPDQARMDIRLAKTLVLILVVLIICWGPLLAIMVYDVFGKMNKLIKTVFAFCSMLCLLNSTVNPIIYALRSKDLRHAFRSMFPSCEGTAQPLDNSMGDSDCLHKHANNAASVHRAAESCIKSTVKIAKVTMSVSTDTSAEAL

Structure (SMILES)	EC50 [1] [nM]	EC50 [2] [nM]	EC50 [3] [nM]	IC50 [4] [nM]	EC50 [5] [µM]	EC50 [6] [µM]	EC50 [7] [µM]	EC50 [8] [µM]
CCCc1cc(O)c2c(c1)OC(C)(C)c1ccc(C)cc1-2	565	4780	200	500	3.1	7.3	3.5	6.6
CCCCCc1cc(O)c2c(c1)OC(C)(C)c1ccc(C)cc1-2 [CANNABINOL]	75	73	180	210	19	16.1	5.3	6.2
